The data set can be described thus: Toxicity liver stage against HepG2, at 10uM. In kind it is cell-based. On the set-up: test concentration 10 uM, cell line HepG2-A16-CD81EGFP. Conditions: human, HepG2-A16-CD81EGFP cells; read-out: INHIBITION
The procedure, abridged:
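Uninfected HepG2-A16-CD81EGFP cells, 3 × 10^3 per well, 1536-well, plated on prespotted compound at 10 μM final, parasite-free screening media added to match infected plates; puromycin 10 μM positive, DMSO 0.5% negative; run in parallel with 48 h PbLuc assay at 37 °C, 5% CO2; viability by CellTiter-Glo luminescence, normalized to controls.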
With `O=C(c1cc(-c2cccs2)nc2ccccc12)N1CCN(CCO)CC1`, the cytotoxicity at 10 µM is -53.2%. With `COc1ncc(NS(=O)(=O)c2ccc(OC)c(C)c2)c(OC)n1` the figure was 34.8%. With `Cn1cnc2c1C(C(=O)N1CCCO1)N(C(=O)c1ccccc1)CC2` (centres undefined) the figure was -0.234%; with `COCC(=O)N1CCC2(CC1)CC(OC)CO2` (centres undefined), -1.56%.

In the case of `O=C(c1ccco1)N1CC[C@@H]2O[C@@H](COCC3CCOCC3)CC[C@@H]21`, the cytotoxicity at 10 µM came to 1.95%. For `CN(C)CC(=O)N1CCc2ncnc(-c3ccsc3)c2CC1` the value was -12.3%; for `CCn1ncc2c1C(COC)CN(Cc1cnn(C)c1)C2` (centres undefined), 1.49%; for `CO[C@H]1CN(Cc2ccccc2F)[C@@H]2CCCO[C@H]12`, -0.0925%. For `Cn1cc(CN2CC[C@]3(C[C@H](OCc4ccccn4)CO3)C2)cn1` the value was -1.08%; for `CSC1=Nc2c(cnn2-c2ccc(C)cc2)C2=NCCCN12`, 10.3%; for `O=C(Cn1nc2c(cc1=O)CCCC2)NC(C(=O)O)c1ccccc1` (centres undefined), 5.7%.

For `Cc1nn(C)cc1CN(C)C(=O)c1ccncc1`, the cytotoxicity at 10 µM is -5.51%. With `Cc1c2nnn(CC(=O)N(C)C)c(=O)c2nn1C` the figure was -4.26%; with `COc1cc(C(=O)NCC2(N(C)C)CCN(C)CC2)c2ccccc2n1`, -0.356%. With `Cc1csc(Nc2cc(C3CN(c4ccncn4)C3)nc(C)n2)n1` the figure was 11.6%; with `Cc1cccc(Nc2ccc(C3CCCCN3)cn2)n1` (centres undefined), -1.93%. For `Cc1nc(C2CN(Cc3scnc3C)CCO2)cc(N(C)C)n1` (centres undefined) the value was -12.3%; for `CC(C)Oc1ccc(CN2CCC(c3n[nH]c4ncccc34)CC2)cc1`, -21.4%. Regarding `Cc1cc(C)nc(N2CCCC(c3cccc(-n4ccnc4)n3)C2)n1` (centres undefined), the cytotoxicity at 10 µM is -0.252%. For `Nc1cc(CCC2CN(Cc3ccc4c(c3)OCCO4)CCO2)ccn1` (centres undefined) the value was 15.8%. For `Cc1cc(C)c(CN2CCCC23Cc2ccccc2CNC3=O)c(C)c1` (centres undefined) the value was 10.8%; for `Cc1ccc(CN2CCS(=O)(=O)C(C)(C)C2)cc1C`, 1.05%; for `CC(C)OCc1ccccc1CNC(=O)C(C)(C)C`, -8.11%. With `NC(=O)c1cncc(N2CCN(Cc3ccc(F)cc3Cl)CC2)n1` the figure was 11.8%; with `CC(NC(=O)NC1CCN(Cc2ccncc2)CC1)c1ccccc1F` (centres undefined), -17.8%. Regarding `O=C(CCc1nc(-c2ccsc2)no1)NCC1CCN(C2CC2)C1` (centres undefined), the cytotoxicity at 10 µM stood at 3.23%. On to `CC(CNC(=O)c1cnccn1)Oc1ccc(F)cc1` (centres undefined), for which the cytotoxicity at 10 µM is -2.55%. With `O=C(c1ccc(F)cc1Cl)N1CCn2c(nnc2C(F)(F)F)C1`, the cytotoxicity at 10 µM was -6.7%. As to `Cc1[nH]ncc1CCCNC(=O)Nc1ccc2c(c1)OC1(CCCC1)O2`, the cytotoxicity at 10 µM came out at 18.6%. For `Cc1ccc(C(=O)Nc2cc(C(N)=O)ccc2N2CCCCC2)cc1F` the value was 2.13%; for `CC(C)NC(=O)CCN1CCC(C(=O)c2cc(F)ccc2F)CC1`, -25%; for `COc1cccc(CN(C)CC2=Nc3ccccc3S(=O)(=O)N2)c1`, 36.4%. For the compound `COCc1ccccc1CNC(=O)CN1CCC2(CCOC2)C1` (centres undefined), the cytotoxicity at 10 µM was -61%. With `COc1ccc(C(C)Nc2cnn(C)c(=O)c2Cl)cc1OC` (centres undefined) the figure was 18.7%; with `COCCS(=O)(=O)NC(C)c1ccc(-n2nc(C)cc2C)cc1` (centres undefined), 1.91%. With `O=S(=O)(Cc1ccc(F)cc1)NCc1nnc2n1CCC2` the figure was 3.82%. `COc1ccc(C(C)N2CCC(CNC(C)=O)CC2)cc1Cl` (centres undefined): the cytotoxicity at 10 µM is -51.5%. With `CC(=O)N1CCC(NS(=O)(=O)c2cccnc2)CC1` the figure was -2.73%; with `COCCNC(=O)C[C@@H]1COC[C@H]2CN(C(=O)C3CCOCC3)C[C@@H]12`, -94.8%; with `COc1cc(N2CCN(CC3CC3)c3nc(C)ccc3C2)ncn1`, -101%. For `Cn1cc(C2COC3(CCN(C(=O)c4ccsc4)CC3)C2)cn1` (centres undefined) the value was -67%; for `Cc1cc(C(=O)N2CC[C@@]3(C[C@@H](NS(C)(=O)=O)CCO3)C2)no1`, -61.1%. For `CO[C@H]1CCN(Cc2nccs2)C[C@@H]1Cc1ccccc1` the value was -71.9%; for `CCO[C@@H]1CCN(C(=O)c2ccnnc2)[C@@H]1Cc1cnn(C)c1`, -62.8%. For `CCCn1c(C)c(CC(=O)NCCC(N)=O)c2c1CC(C)(C)CC2=O`, the cytotoxicity at 10 µM turned out to be 9.36%. `CC(C)c1cc(C(=O)NCC2CCCN(c3ncccn3)C2)n(C)n1` (centres undefined): the cytotoxicity at 10 µM stood at 17.2%. As for `CN(C)c1nc2c(c(N(C)Cc3n[nH]c4c3CCCC4)n1)CCNCC2`, the cytotoxicity at 10 µM stood at 3.2%. In the case of `CCO[C@H]1C[C@@H](O)C12CCN(C1CCN(c3ccccc3C)CC1)CC2`, the cytotoxicity at 10 µM was 9.9%. As for `CCc1c(C)nc(N)nc1NCCSCc1[nH]cnc1C`, the cytotoxicity at 10 µM is 4.5%.

`CCC(Nc1nc(C)nc2onc(C)c12)c1nc(C)c(C)s1` (centres undefined): the cytotoxicity at 10 µM is 37.2%.

For `COCCC1(C(=O)O)CCCN(C(=O)c2cc(C)oc2C)C1` (centres undefined), the cytotoxicity at 10 µM is -5.89%. For `CCc1c(C)nc(N)nc1N1CCCC(c2nc(CCOC)no2)C1` (centres undefined) the value was 31.5%; for `COc1ccc(C(=O)C2CCCN(Cc3cc(C)n[nH]3)C2)c(OC)c1` (centres undefined), -6.77%. With `CSCCc1c(-c2ccccc2)ncn1CC(C)(C)N1CCOCC1` the figure was -47.4%; with `O=C1N(Cc2ccc(F)c(F)c2)CCCC1(O)CNCC1CCCCC1` (centres undefined), 10.5%. For `O=C(NCCN1CCc2ccccc21)c1cc(-c2ccc(O)cc2)n[nH]1` the value was 1.91%; for `CC(C)(CNc1cccc(Cl)c1)NC(=O)C1CCCN(CC(N)=O)C1` (centres undefined), -1.46%; for `CC(C)N1CCCC2(CCN(Cc3noc(C4CCCC4)n3)C2)C1=O` (centres undefined), 2.24%.

Consider `Cc1ccc(Oc2ncccc2CNS(=O)(=O)N2CCOCC2)cn1`, for which the cytotoxicity at 10 µM came to 9.83%. With `O=C1N(Cc2cccc(F)c2F)CCCC1(O)CNCC1CCCCC1` (centres undefined) the figure was -1.29%. Take `CNC(=O)c1cn2cc(-c3ccc(F)cc3)n(CC=C(C)C)c(=O)c2n1`: the cytotoxicity at 10 µM is -52.2%. As to `CC(CN1CCC2(CC1)N=C(c1cccnc1)NC2=O)c1ccccc1` (centres undefined), the cytotoxicity at 10 µM worked out at 4.5%. For `COC[C@@]12CC[C@@H](N3CCOCC3)C[C@H]1CCN(c1cc(C)ccn1)C2` the value was -3.53%. Consider `CC(C)c1ccc(NC2CCCN(Cc3ccncc3)C2)cc1` (centres undefined), for which the cytotoxicity at 10 µM was -10.8%. For `CN(Cc1ccno1)C(=O)c1cccc(CC2CCNCC2)c1` the value was -15.9%; for `CCc1ccccc1OCCN(C)C(=O)CCN1CCCCO1`, -57.1%; for `CN(CC1(CO)CC1)C(=O)C1CCC(=O)N(Cc2ccc(Cl)cc2)C1` (centres undefined), -5.14%. For `CCc1cc(N2CCC3(CCCNC3=O)C2)nc(N2CCOCC2)n1` (centres undefined) the value was -0.28%; for `Cc1cc(=O)n(CC(=O)NC2CCCCC2)c2ccccc12`, 0.126%; for `Cc1c(C(=O)N2CCC(N3CCCCC3)CC2)n(C)c2ccc(Cl)cc12`, -63.8%. With `COCCN1CCCC2(CCN(c3ncnc(C)c3C)C2)C1=O` (centres undefined), the cytotoxicity at 10 µM came out at 33.4%. With `COc1cc(CN2CCCC2)ccc1Oc1ccc2c(c1)CC(CN)O2` (centres undefined) the figure was -7.79%; with `CC(=O)c1ccc(N2CCCC(CO)(CCOc3ccccc3)C2)nc1` (centres undefined), 3.15%. With `Cn1c(CN2CCCC2)nnc1C1CCCN(C(=O)C2CCOCC2)C1` (centres undefined) the figure was -17%; with `O=C(O)CC(NC(=O)c1ccccc1OC(F)F)c1cccs1` (centres undefined), -10.8%; with `CCOCCCn1c(NC(=O)c2scnc2C)nc2ccccc21`, 5.9%. With `Cc1nc(CN(C)C2CCN(Cc3ccc4ccccc4n3)C2)no1` (centres undefined) the figure was -2.23%; with `CCOc1ccc(N(CC(=O)c2ccccc2)C2=NCCCCC2)cc1`, -2.02%; with `Cc1ccc(CN(CCCn2ccnc2)Cc2c[nH]nc2C(C)(C)C)s1`, -3.91%. For the compound `CCOC(=O)c1ccccc1NC(=O)CN(C)Cc1ccccc1Cl`, the cytotoxicity at 10 µM was -5.65%. Turning to `COc1ccccc1CNC(C)c1ccc(-n2ccnc2)cc1` (centres undefined), the cytotoxicity at 10 µM worked out at 5.25%. For `COCCC(=O)N1CC2(CCN(Cc3ccccc3Cl)CC2)C1` the value was -73.1%; for `CN(C)CCN1CCCC12CCN(Cc1nccn1C)CC2`, -99.1%.

As to `CCCN1CCC2(C1)c1ccccc1S(=O)(=O)N2Cc1ccccc1` (centres undefined), the cytotoxicity at 10 µM stood at 16.7%. With `CN(C)C(=O)CN1CCC2(COCc3cnc(-c4cccnc4)nc32)C1` (centres undefined) the figure was -115%; with `Fc1cccc(CNCC2OCCc3cn(CC4CCOCC4)nc32)c1` (centres undefined), -77.1%; with `Cc1ccc(CN2CC[C@@H]3[C@H]2CCC(=O)N3Cc2ccncc2)s1`, -65.6%.

In the case of `CN(C)CCN1C(=O)CC[C@@H]2[C@H]1CCN2C(=O)c1ccc(C#N)cc1`, the cytotoxicity at 10 µM is -7.82%. For `COc1cc(N2C[C@@H]3COC[C@]3(COCc3ccccn3)C2)ncn1` the value was -73.2%; for `c1cncc(N2CCCn3nnc(CN4CCCCC4)c3C2)c1`, 1.24%; for `Fc1ccc(CN2C[C@@H]3OCCN(CC4CCCO4)[C@@H]3C2)cc1` (some centres undefined), -86.3%. For `OC1(Cn2ccc3ncccc32)CCN(Cc2ccccc2F)CC1` the value was -5.33%; for `O=C(c1ccc(F)c(Cl)c1)N1C[C@H]2CC[C@@H](C1)N(Cc1ccccc1)C2`, -8.28%; for `CCNc1c(NC(=O)NCCOC)c(=O)oc2ccccc12`, -2.89%.

Values taken from ChEMBL document CHEMBL4513216, “Probing the Open Global Health Chemical Diversity Library for Multistage-Active Starting Points for Next-Generation Antimalarials” (ACS Infect Dis, 2020).
